Data as given in ChEMBL document CHEMBL1137638, “TEM-158 (CMT-9), a new member of the CMT-type extended-spectrum beta-lactamases” (Antimicrob Agents Chemother, 2007).
Active and inactive are the calls of the source. The calls are words filed in the database; no cut-off is given here.

Tests used:
[1] = test system: Escherichia coli; test: Antibacterial activity against Escherichia coli BER1 producing beta-lactamase TEM-158; assay type: functional, organism-based
[2] = test system: Escherichia coli; test: Antibacterial activity against Escherichia coli BER1 producing TEM-158 by microdilution method; assay type: functional, organism-based
[3] = test system: Escherichia coli; test: Activity of Escherichia coli DH5alpha beta-lactamase TEM-12 by microacidimetric method
How it was run: (§1)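 Each beta-lactamase was purified to homogeneity. Kinetic constants (kcat, Km) for beta-lactam substrates, including penicillins, were determined by computerized microacidimetry.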

[4] = test system: Escherichia coli; test: Ratio of Kcat to Km for Escherichia coli DH5alpha beta-lactamase TEM-12; parameters: unit not given here; how it was run: as §1
[5] = test system: Escherichia coli; test: Activity of Escherichia coli CF0042 beta-lactamase TEM-35 by microacidimetric method; how it was run: as §1
[6] = test system: Escherichia coli; test: Ratio of Kcat to Km for Escherichia coli CF0042 beta-lactamase TEM-35; parameters: unit not given here; how it was run: as §1
[7] = test system: Escherichia coli; test: Ratio of Kcat/Km for Escherichia coli DH5alpha beta-lactamase TEM-12 to Kcat/Km for Escherichia coli DH5alpha beta-lactamase TEM-158; how it was run: as §1
[8] = test system: Escherichia coli; test: Ratio of Kcat/Km for Escherichia coli DH5alpha beta-lactamase TEM-35 to Kcat/Km for Escherichia coli DH5alpha beta-lactamase TEM-158; how it was run: as §1
[9] = test system: Escherichia coli; test: Ratio of Kcat/Km for Escherichia coli DH5alpha beta-lactamase TEM-1 to Kcat/Km for Escherichia coli DH5alpha beta-lactamase TEM-158; how it was run: as §1
[10] = test system: Escherichia coli str. K-12 substr. DH10B

CC1(C)S[C@@H]2[C@H](NC(=O)[C@H](C(=O)O)c3ccsc3)C(=O)N2[C@H]1C(=O)O
Activity [1]: inactive
Activity [2]: inactive
Km [3]: 12 µM
kcat [3]: 19 s⁻¹
kcat/Km [4]: 1.6
Km [5]: 320 µM
kcat [5]: 125 s⁻¹
kcat/Km [6]: 0.4
Ratio [7]: 8
Ratio [8]: 8
Ratio [9]: 8

C[C@@H](O)[C@H]1C(=O)N2C(C(=O)O)=C(SCCNC=N)C[C@H]12
Activity [1]: inactive
Activity [2]: inactive
Ratio [7]: 4

CO/N=C(\C(=O)N[C@@H]1C(=O)N2C(C(=O)O)=C(COC(N)=O)CS[C@H]12)c1ccco1
Activity [1]: inactive
Activity [2]: inactive
Ratio [7]: 4

CC(=O)OCC1=C(C(=O)O)N2C(=O)[C@@H](NC(=O)Cc3cccs3)[C@H]2SC1
Activity [1]: inactive
Activity [2]: inactive
Km [3]: 327 µM
kcat [3]: 46 s⁻¹
kcat/Km [4]: 0.02
Km [5]: 1200 µM
kcat [5]: 52 s⁻¹
kcat/Km [6]: 0.04
Ratio [7]: 4

CO[C@@]1(NC(=O)Cc2cccs2)C(=O)N2C(C(=O)O)=C(COC(N)=O)CS[C@@H]21
Activity [1]: inactive
Activity [2]: inactive
Ratio [7]: 4

CC(C)(O/N=C(\C(=O)N[C@@H]1C(=O)N2C(C(=O)[O-])=C(C[n+]3ccccc3)CS[C@H]12)c1csc(N)n1)C(=O)O
Activity [1]: inactive
Activity [2]: inactive
Km [3]: 254 µM
kcat [3]: 11.1 s⁻¹
kcat/Km [4]: 0.04
kcat [5]: < 0.1 s⁻¹
Ratio [7]: 4
kcat [10]: 16 s⁻¹

CC1(C)S[C@@H]2[C@H](NC(=O)Cc3ccccc3)C(=O)N2[C@H]1C(=O)O
Km [3]: 7 µM
kcat [3]: 80 s⁻¹
kcat/Km [4]: 11
Km [5]: 140 µM
kcat [5]: 1050 s⁻¹
kcat/Km [6]: 7.5
Ratio [7]: 8
Ratio [8]: 8
Ratio [9]: 8

CO/N=C(\C(=O)N[C@@H]1C(=O)N2C(C(=O)[O-])=C(C[N+]3(C)CCCC3)CS[C@H]12)c1csc(N)n1
Activity [1]: inactive
Activity [2]: inactive
Ratio [7]: 4

CO/N=C(\C(=O)N[C@@H]1C(=O)N2C(C(=O)O)=C(COC(C)=O)CS[C@H]12)c1csc(N)n1
Activity [1]: inactive
Activity [2]: inactive
Km [3]: 320 µM
kcat [3]: 10.6 s⁻¹
kcat/Km [4]: 0.03
kcat [5]: < 0.1 s⁻¹
Ratio [7]: 4

C[C@H]1[C@H](NC(=O)/C(=N\OC(C)(C)C(=O)O)c2csc(N)n2)C(=O)N1S(=O)(=O)O
Activity [1]: inactive
Activity [2]: inactive
Km [3]: 247 µM
kcat [3]: 2 s⁻¹
kcat/Km [4]: 0.008
kcat [5]: < 0.1 s⁻¹
Ratio [7]: 4

CC1(C)S[C@@H]2[C@H](NC(=O)[C@H](N)c3ccc(O)cc3)C(=O)N2[C@H]1C(=O)O
Activity [1]: inactive
Activity [2]: inactive
Km [3]: 7.5 µM
kcat [3]: 60 s⁻¹
kcat/Km [4]: 8
Km [5]: 245 µM
kcat [5]: 900 s⁻¹
kcat/Km [6]: 8.5
Ratio [7]: 4
Ratio [8]: 8
Ratio [9]: 8

CCN1CCN(C(=O)N[C@@H](C(=O)N[C@@H]2C(=O)N3[C@@H]2SC(C)(C)[C@@H]3C(=O)O)c2ccccc2)C(=O)C1=O
Activity [1]: inactive
Activity [2]: inactive
Km [3]: 15 µM
kcat [3]: 89 s⁻¹
kcat/Km [4]: 6
Km [5]: 320 µM
kcat [5]: 945 s⁻¹
kcat/Km [6]: 2.9
Ratio [7]: 8
Ratio [8]: 8
Ratio [9]: 8
